# Screening data (PubChem BioAssay)
# SMARCA2 activ: SMARCA2 function activation, primary screen; MG213 cells, MMTV-luciferase reporter, dexamethasone, overnight; activation, % at 9.1 µM; actives 1% (n = 370,000); AID 652017; in the data active = activation above about 7.8%;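 note: 0% = vehicle wells and 100% = reference activator wells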
# NR2E3 ag-1: human photoreceptor-specific nuclear receptor agonism | Q9Y5X4 | CHO-S Gal4-NCOR/VP16-NR2E3 two-hybrid, luciferase | inhibition of corepressor binding, % at 3.98 µM | actives 0.35% (n = 360,000);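 active = inhibition above the mean of all tested compounds plus 3 SD, cut at about 70% in these data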;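 note: 0% = DMSO with NR2E3 transfected cells and 100% = cells lacking NR2E3 construct; higher means lower luciferase signal from less NR2E3 corepressor binding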
# Target sequence (Q9Y5X4 whole entry, looked up, the tested form may be a part): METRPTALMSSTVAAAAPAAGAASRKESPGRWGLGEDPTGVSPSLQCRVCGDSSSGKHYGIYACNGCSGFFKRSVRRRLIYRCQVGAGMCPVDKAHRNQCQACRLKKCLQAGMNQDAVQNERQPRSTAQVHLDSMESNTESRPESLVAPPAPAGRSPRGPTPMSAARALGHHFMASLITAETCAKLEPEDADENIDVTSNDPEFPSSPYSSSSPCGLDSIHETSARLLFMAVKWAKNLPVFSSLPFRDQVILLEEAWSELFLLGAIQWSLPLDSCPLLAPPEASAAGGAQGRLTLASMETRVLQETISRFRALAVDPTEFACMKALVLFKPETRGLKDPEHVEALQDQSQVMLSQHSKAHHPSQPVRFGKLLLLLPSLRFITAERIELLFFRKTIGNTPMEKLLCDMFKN
# DAX1 inh-1: blocks DAX1 repression of SF-1 activated StAR promoter; HEK293T StAR-luciferase reporter, SF-1/DAX-1 repression relief; inhibition, % at 6.8 µM; actives 1.1% (n = 370,000); AID 652010;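 active = inhibition above the mean over all tested compounds plus 3 SD, cut at about 3.6% in these data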;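 note: 0% = DAX-1 cells with DMSO and 100% = cells lacking DAX-1 with DMSO; higher inhibition means more luminescence from relief of DAX-1 repression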
# NR2E3 ag-2: agonists of human nuclear receptor NR2E3; Q9Y5X4; GST-NR2E3/biotin-RetCOR TR-FRET, 1536-well; inhibition of corepressor binding, % at 4.78 µM; actives 0.12% (n = 320,000);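 active = percent inhibition above the cutoff of mean plus 3 SD of all tested compounds, set per screening campaign, cut at about 20% in these data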;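 note: 0% = DMSO wells and 100% = biotin wells as full block of FRET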
#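 Material – GST-tagged NR2E3 plus biotinylated RetCOR corepressor · Quantity – NR2E3 fusion 1.35 nM · Times – 5 h incubation at 4 °C · Medium – pH 7.5 Tris-based buffer · Technique – TR-FRET, Eu(K)-anti-GST donor, streptavidin-D2 acceptor, ex 340, em 617/671 nm · Benchmarks – high control biotin, low control 0.6% DMSO · Format – 1536-well plates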
# DAX1 inh-2: inhibits human nuclear receptor DAX1. inhibition, % at 6.75 µM. actives 0.99% (n = 340,000). HEK293 Gal4-DAX1 luciferase reporter, luminescence. AID 504766;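 active = inhibition above the mean over all tested compounds plus 3 SD, cut at about 4.2% in these data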;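 note: 0% = DAX1-transfected cells with DMSO and 100% = empty-vector control cells with DMSO; inhibition shows as a rise in luminescence from relieved DAX1 repression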
# Target sequence (P51843 207-470 limits assumed): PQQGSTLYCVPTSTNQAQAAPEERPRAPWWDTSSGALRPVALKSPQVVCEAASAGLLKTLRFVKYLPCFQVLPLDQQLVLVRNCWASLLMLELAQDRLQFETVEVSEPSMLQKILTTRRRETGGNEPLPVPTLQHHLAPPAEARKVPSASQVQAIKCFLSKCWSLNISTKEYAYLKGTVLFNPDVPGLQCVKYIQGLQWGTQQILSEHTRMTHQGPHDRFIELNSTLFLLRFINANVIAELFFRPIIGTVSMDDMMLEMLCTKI
# GASC-1 inh: inhibitors of human GASC-1 (JMJD2C) demethylase; GST-JMJD2C(1-420) H3K9me3 demethylation, DELFIA europium; inhibition, % at 2.35 µM; Q9H3R0; actives 0.069% (n = 330,000);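 active = more than half of a compound's replicate wells show inhibition beyond 50%, single wells judged on their own value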;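 note: signal counts dimethyl H3K9 product captured on neutravidin plate; 0% = median of DMSO wells and 100% = 0.3 times that DMSO median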
# An asterisk follows results filed as active; i = inactive; · = no result given. Compounds with a hit are over-represented: about 3.2% of the library has one in this group of screens.
SMILES,SMARCA2 activ,NR2E3 ag-1,DAX1 inh-1,NR2E3 ag-2,DAX1 inh-2,GASC-1 inh
Cc1cc(C)n(CC(C)NC(=O)c2cc(COc3ccc(F)c(F)c3)on2)n1 (stereo not drawn),5,-47,1,·,0,-6
Cc1cc(C)cc(C(=O)OCCCN(C)C2CN(Cc3cn(Cc4ccccc4Cl)nn3)S(=O)(=O)C2)c1 (stereo not drawn),-1,·,-2,·,·,·
O=C(OCC(F)(F)F)c1cccc(COc2ccc3ccccc3c2)c1,7,-301,5.6*,1,-5,2
COc1cc(SC)ccc1C(=O)OCC(=O)NC(=O)NC(C)C,-1,-4,-1,-3,0,1
COc1ccccc1NC(=O)COC(=O)c1c[nH]c(=O)[nH]c1=O,-1,-12,0,-1,0,-12
CCc1ccc(S(=O)(=O)/N=C2/C=C(Sc3ncn[nH]3)C(=O)c3ccccc32)cc1,·,100*,·,6,-5,19
Cc1ccc2nc(NC(=O)c3ccc(-c4nc5ccccc5s4)s3)sc2c1,-3,10,-3,-1,0,·
Cc1nc(NC(=O)c2cc3c(s2)CCCCC3)sc1C(=O)N(C)C,4,-97,1,6,0,-7
Cc1cccc(N2CCN(CC(O)COc3ccccc3)CC2)c1 (stereo not drawn),-2,10,0,·,4.8*,·
O=C(c1ccc(F)cc1)n1ccc2ccc(-c3ccc4ccn(Cc5ccccc5)c4c3)cc21,-3,·,0,·,·,·
Cc1cccc(NC(=O)C2CCCN(S(=O)(=O)c3cccc4nsnc34)C2)n1 (stereo not drawn),-2,-12,-1,7,0,-1
Cc1cc(/C=C2\C(=O)NN(c3ccccc3)C2=O)c(C)n1-c1ccccc1O,-2,-24,0,-1,5.4*,6
CCOC(=S)SCc1cn2cccc(C)c2n1,-3,-3,1,1,5.0*,3
Cc1coc2cc3oc(=O)c(CCC(=O)NCC(=O)O)c(C)c3cc12,-3,0,0,·,6.1*,-2
CCCCN(C(=O)CCN1C(=O)C2CC=CCC2C1=O)c1c(N)n(CCCC)c(=O)[nH]c1=O (stereo not drawn),-4,-8,0,·,4.3*,·
COc1ccc(CNC(=O)COC(=O)c2ccccc2OCC(=O)Nc2ccc(SC(F)F)cc2)cc1,-2,-44,1,2,6.5*,12
CCN(CC)C(=O)[C@H]1CC(CC(=O)NCC23CC4CC(CC(C4)C2)C3)C(=O)N2CCc3c([nH]c4ccccc34)[C@]12C (stereo partly drawn),-5,-27,1,·,0,·
COc1cccc(NC(=O)C(=O)NCCCN2CCCC2=O)c1,7,-46,3.8*,-3,2,-1
CCc1ccc(Cn2nnc(C(=O)Nc3cccc(C)c3)c2N)cc1,-1,-44,0,1,4.3*,0
O=C(c1cc2c(s1)-c1ccccc1OC2)N1CCN(c2ccccn2)CC1,1,0,0,0,5.4*,6
C=CCN(CC#Cc1ccc(C(F)(F)F)cc1)CC=C,-1,·,0,·,·,·
CN=C1S/C(=C\c2ccc(O)c(Br)c2)C(=O)N1C,1,-10,-1,2,2,-10
CCOC(=O)[C@@]12CCCC3=C1N(CCC3)C(=O)[C@H]2CC(=O)NCCc1ccccc1OC,-3,·,0,·,·,·
COc1cc(/C=N/NS(=O)(=O)c2ccc3ccccc3c2)ccc1OCCN1CCOCC1,10*,-12,0,-3,0,2
Cc1ccccc1CN1CCCCC(NC(=O)Nc2cccc([N+](=O)[O-])c2)C1=O (stereo not drawn),-1,·,-2,·,·,·
SMILES,SMARCA2 activ,NR2E3 ag-1,DAX1 inh-1,NR2E3 ag-2,DAX1 inh-2,GASC-1 inh
CC(NC(=O)c1ccc2ccccc2n1)c1ccccc1 (stereo not drawn),-1,8,-1,-2,5.4*,-3
C/C(=N\NC=O)c1ccncc1,-1,-9,-1,-1,5.0*,3
C[C@@H]1CCCN1c1ccc2c(c1)O[C@H]1CCN(C1)S2(=O)=O,-2,·,0,·,·,·
c1cnc(SCCOc2ccc3c(c2)CCC3)nc1,4,-128,3.7*,0,7.6*,-33
O=C(NCCCN1CCOCC1)C(=O)N/N=C/c1ccc2c(c1)OCO2,0,0,0,3,4.4*,-47
O=C(Nc1cccc(S(=O)(=O)N2CCOCC2)c1)c1cnn2c(C(F)F)cc(-c3ccccc3)nc12,-4,7,1,-2,5.0*,-6
O=C(N/N=C/c1ccc([N+](=O)[O-])s1)c1ccncc1,·,7,·,1,-2,1
CCOC(=O)/C=C1/N(C)c2ccccc2C1(C)C,-4,-9,1,2,6.1*,-5
Cc1ccc2cn[nH]c2c1[N+](=O)[O-],-1,-40,0,1,4.9*,3
CCc1ccc2nc(/N=C(\N)NC(=O)c3ccccc3)nc(C)c2c1,7.9*,-55,0,3,0,-7
O=C(CCn1nnc(-c2cccs2)n1)N1CCCC1,-2,·,1,·,·,·
Fc1ccc(CN2CCN(c3ncc(Cc4ccccc4)cn3)CC2)c(Cl)c1,-8,·,-5,·,·,·
COc1ccc(CNCC#Cc2ccc(C(F)(F)F)cc2)c(OC)c1,-5,·,-1,·,·,·
CCC(C)N1CCCC1C(=O)Nc1c(C)cc(C)cc1C (stereo not drawn),0,-7,-1,2,1,-2
O=C1C=C(c2ccc3cc[nH]c3c2)C[C@@H](c2ccc3c(c2)OCO3)C1,·,-28,·,1,-1,8
CCn1c(SCC(=O)Nc2ccccc2C)nc2nc3c(cc2c1=O)COC(C)(C)C3,-2,4,-1,2,5.5*,1
COc1ccccc1C1CC(=O)Oc2cc(O)ccc21 (stereo not drawn),-3,-9,4.0*,·,0,·
O=C(c1ccccc1)N1CCC(c2nc(-c3ccc(S(=O)(=O)NCC4CCCO4)cc3)no2)CC1 (stereo not drawn),-2,21,-1,5,-2,24
Cc1cc(C=C2C(=O)c3ccccc3C2=O)c(C)n1C,1,0,0,-6,-1,3
COc1ccc(CCN2CCCC(CN(C)C(=O)c3cc(C)oc3C)C2)cc1 (stereo not drawn),7.8*,-82,2,4,1,-2
CN1CCN(C(=O)c2cc3sc4ccccc4c3s2)CC1,6,-96,4.5*,0,·,-3
N#C/C(=C/c1ccc(-c2ccc([N+](=O)[O-])cc2)o1)c1nnc(N2CCOCC2)n1-c1ccccc1,2,5,-1,·,0,·
CCCCNC(=O)C1CCCN1C(=O)Nc1cc(Cl)cc(Cl)c1 (stereo not drawn),-7,·,1,·,·,·
CCOC(=O)[C@@]12CCCC3=C1N(CCC3)C(=O)[C@H]2CC(=O)NCc1ccccc1,-1,·,0,·,·,·
O=C(Cc1cccc(F)c1)Nc1ccc2c(c1)CCC2,1,-16,0,1,-1,6
Cc1cccc(NC(=O)CCS(=O)(=O)c2ccccc2)c1C,-1,·,0,·,·,·
